# Assays:
# Mus musculus [1] = assay: Toxicity in mouse assessed as effect on body weight at 3 to 30 mg/kg, po; type: organism-based; design: dose 3-30 mg/kg, route oral; conditions: in vivo
# Procedure, shortened: (§1)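 Behavioral safety study in mice given single oral doses of 3, 10 and 30 mg/kg. Tremors, tail pinch response, body temperature, pupil size and body weight were scored at 2 and 6 h post dose. Clinical signs were observed over one week after dosing.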
# Mus musculus [2] = assay: Toxicity in mouse assessed as effect on pupil size at 3 to 30 mg/kg, po; type: organism-based; design: dose 3-30 mg/kg, route oral; conditions: in vivo; procedure, shortened: as §1
# Mus musculus [3] = assay: Toxicity in mouse assessed as increase in tail pinch at 30 mg/kg, po measured at 6 hrs; type: organism-based; design: dose 30 mg/kg, route oral; conditions: in vivo; procedure, shortened: as §1
# Mus musculus [4] = assay: Toxicity in mouse assessed as appearance of tremor at 30 mg/kg, po measured at 2 hrs; type: organism-based; design: dose 30 mg/kg, route oral; conditions: in vivo; procedure, shortened: as §1
# Mus musculus [5] = assay: Toxicity in mouse assessed as increase in body temperature at 30 mg/kg, po measured at 6 hrs; type: organism-based; design: dose 30 mg/kg, route oral; conditions: in vivo; procedure, shortened: as §1
# Mus musculus [6] = assay: Toxicity in mouse assessed as increase in tail pinch at => 10 mg/kg, po; type: organism-based; design: dose 10 mg/kg, route oral; conditions: in vivo; procedure, shortened: as §1
# [7] = Genotoxicity in micronucleus (unknown origin)
# Salmonella typhimurium = assay: Mutagenic activity in Salmonella typhimurium by Ames test; type: toxicity, organism-based; conditions: salmonella enterica subsp. enterica serovar typhimurium
# [8] = biological target: Voltage-gated inwardly rectifying potassium channel KCNH2 (Homo sapiens, UniProt Q12809); assay: Inhibition of human ERG transfected in CHO cells by patch clamp assay; type: cell-based
# Procedure, shortened: (§2)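 Whole-cell patch clamp on CHO cells stably transfected with the human ERG gene.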
# hERG (KCNH2) [9] = biological target: T1, hERG (KCNH2) (Homo sapiens, UniProt Q12809); assay: Inhibition of human ERG transfected in CHO cells at 10 uM by patch clamp assay relative to control; type: cell-based; conditions: CHO cells transfected with human ERG; procedure, shortened: as §2
# hERG (KCNH2) [10] = biological target: T1, hERG (KCNH2); assay: Inhibition of human ERG transfected in CHO cells at 1 uM by patch clamp assay relative to control; type: cell-based; conditions: CHO cells transfected with human ERG; procedure, shortened: as §2
# Cytochrome P450 3A4 = Cytochrome P450 3A4 (Homo sapiens, UniProt P08684); assay: Inhibition of CYP3A4 (unknown origin); type: ADME
# Cytochrome P450 2C19 = Cytochrome P450 2C19 (Homo sapiens, UniProt P33261); assay: Inhibition of CYP2C19 (unknown origin); type: ADME
# Cytochrome P450 2D6 = Cytochrome P450 2D6 (Homo sapiens, UniProt P10635); assay: Inhibition of CYP2D6 (unknown origin); type: ADME
# Cytochrome P450 2C9 = Cytochrome P450 2C9 (Homo sapiens, UniProt P11712); assay: Inhibition of CYP2C9 (unknown origin); type: ADME
# Cytochrome P450 2B6 = biological target: T2, Cytochrome P450 2B6 (Homo sapiens, UniProt P20813); assay: Inhibition of CYP2B6 (unknown origin); type: ADME
# T2 sequence (P20813 whole entry): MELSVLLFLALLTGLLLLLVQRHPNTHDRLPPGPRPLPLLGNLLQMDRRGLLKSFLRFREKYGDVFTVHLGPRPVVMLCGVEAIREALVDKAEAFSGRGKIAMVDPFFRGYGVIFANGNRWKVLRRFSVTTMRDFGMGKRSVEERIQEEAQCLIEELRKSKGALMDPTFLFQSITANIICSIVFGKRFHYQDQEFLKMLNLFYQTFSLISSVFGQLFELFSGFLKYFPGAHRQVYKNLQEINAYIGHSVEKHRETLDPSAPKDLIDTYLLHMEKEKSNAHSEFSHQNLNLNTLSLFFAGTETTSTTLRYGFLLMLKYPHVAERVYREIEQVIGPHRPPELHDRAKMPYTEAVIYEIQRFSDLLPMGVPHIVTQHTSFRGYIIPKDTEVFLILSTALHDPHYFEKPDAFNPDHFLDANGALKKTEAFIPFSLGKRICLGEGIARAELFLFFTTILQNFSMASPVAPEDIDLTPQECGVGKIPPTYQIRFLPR
# Cytochrome P450 1A2 = biological target: T3, Cytochrome P450 1A2 (Homo sapiens, UniProt P05177); assay: Inhibition of CYP1A2 (unknown origin); type: ADME
# T3 sequence (P05177 whole entry): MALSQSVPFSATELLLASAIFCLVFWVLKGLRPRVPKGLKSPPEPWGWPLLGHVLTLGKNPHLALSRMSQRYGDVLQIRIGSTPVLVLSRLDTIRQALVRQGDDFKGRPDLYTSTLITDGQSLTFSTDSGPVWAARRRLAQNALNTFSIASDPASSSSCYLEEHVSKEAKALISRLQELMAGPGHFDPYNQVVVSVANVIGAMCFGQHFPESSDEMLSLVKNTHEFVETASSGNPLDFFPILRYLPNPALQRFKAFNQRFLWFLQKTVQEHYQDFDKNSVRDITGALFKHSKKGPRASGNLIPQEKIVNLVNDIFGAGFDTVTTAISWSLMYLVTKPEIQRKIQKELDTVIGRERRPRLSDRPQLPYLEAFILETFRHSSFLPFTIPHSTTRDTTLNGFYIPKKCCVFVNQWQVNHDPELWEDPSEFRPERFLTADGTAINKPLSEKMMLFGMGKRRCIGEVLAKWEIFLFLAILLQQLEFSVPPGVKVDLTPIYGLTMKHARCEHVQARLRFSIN
# [11] = Ratio of AUC (0 to 24 hrs) in C57BL/6 mouse brain to AUC (0 to 24 hrs) in C57BL/6 mouse plasma at 10 mg/kg, po; type: ADME, organism-based; design: dose 10 mg/kg, route oral; conditions: read-out: Ratio AUC
# Procedure, shortened: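 Male C57BL/6 mice were given a single oral dose of 10 mg/kg, formulated at 1 mg/mL in 5% DMSO/0.5% MC/0.2% tween 80. Compound levels were measured in plasma and brain over time. The brain-to-plasma ratio was calculated from AUC0-24 values.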
# [12] = Ratio of AUC (0 to 24 hrs) in C57BL/6 mouse brain to AUC (0 to 24 hrs) in C57BL/6 mouse plasma at 2 mg/kg, iv; type: ADME, organism-based; design: dose 2 mg/kg, route intravenous; conditions: read-out: Ratio AUC
# Procedure, shortened: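 Male C57BL/6 mice were given a single intravenous dose of 2 mg/kg, formulated at 1 mg/mL in 50% 1-methyl-2-pyrrolidinone in saline. Plasma and brain exposure profiles were collected, and the brain-to-plasma ratio was derived from the AUC values of the two tissues.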
# [13] = Volume of distribution at steady state in C57BL/6 mouse at 2 mg/kg, iv; type: ADME, organism-based; design: dose 2 mg/kg, route intravenous; conditions: in vivo, read-out: Vdss
# Procedure, shortened: (§3)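 Male C57BL/6 mice received a single intravenous dose of 2 mg/kg, formulated at 1 mg/mL in 50% 1-methyl-2-pyrrolidinone in saline. Plasma and brain concentrations were followed to derive PK parameters. Brain to plasma ratio was calculated from AUC.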
# [14] = Clearance in C57BL/6 mouse at 2 mg/kg, iv; type: ADME, organism-based; design: dose 2 mg/kg, route intravenous; conditions: in vivo; procedure, shortened: as §3
# [15] = Half life in C57BL/6 mouse brain at 10 mg/kg, po; type: ADME, organism-based; design: dose 10 mg/kg, route oral
# Procedure, shortened: (§4)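 Male C57BL/6 mice were dosed orally at 10 mg/kg, formulated at 1 mg/mL in 5% DMSO/0.5% MC/0.2% tween 80. Plasma and brain were sampled for PK parameters. Brain to plasma ratio was based on AUC0-24.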
# [16] = Half life in C57BL/6 mouse plasma at 10 mg/kg, po; type: ADME, organism-based; design: dose 10 mg/kg, route oral; procedure, shortened: as §4
# T1 sequence (Q12809 whole entry): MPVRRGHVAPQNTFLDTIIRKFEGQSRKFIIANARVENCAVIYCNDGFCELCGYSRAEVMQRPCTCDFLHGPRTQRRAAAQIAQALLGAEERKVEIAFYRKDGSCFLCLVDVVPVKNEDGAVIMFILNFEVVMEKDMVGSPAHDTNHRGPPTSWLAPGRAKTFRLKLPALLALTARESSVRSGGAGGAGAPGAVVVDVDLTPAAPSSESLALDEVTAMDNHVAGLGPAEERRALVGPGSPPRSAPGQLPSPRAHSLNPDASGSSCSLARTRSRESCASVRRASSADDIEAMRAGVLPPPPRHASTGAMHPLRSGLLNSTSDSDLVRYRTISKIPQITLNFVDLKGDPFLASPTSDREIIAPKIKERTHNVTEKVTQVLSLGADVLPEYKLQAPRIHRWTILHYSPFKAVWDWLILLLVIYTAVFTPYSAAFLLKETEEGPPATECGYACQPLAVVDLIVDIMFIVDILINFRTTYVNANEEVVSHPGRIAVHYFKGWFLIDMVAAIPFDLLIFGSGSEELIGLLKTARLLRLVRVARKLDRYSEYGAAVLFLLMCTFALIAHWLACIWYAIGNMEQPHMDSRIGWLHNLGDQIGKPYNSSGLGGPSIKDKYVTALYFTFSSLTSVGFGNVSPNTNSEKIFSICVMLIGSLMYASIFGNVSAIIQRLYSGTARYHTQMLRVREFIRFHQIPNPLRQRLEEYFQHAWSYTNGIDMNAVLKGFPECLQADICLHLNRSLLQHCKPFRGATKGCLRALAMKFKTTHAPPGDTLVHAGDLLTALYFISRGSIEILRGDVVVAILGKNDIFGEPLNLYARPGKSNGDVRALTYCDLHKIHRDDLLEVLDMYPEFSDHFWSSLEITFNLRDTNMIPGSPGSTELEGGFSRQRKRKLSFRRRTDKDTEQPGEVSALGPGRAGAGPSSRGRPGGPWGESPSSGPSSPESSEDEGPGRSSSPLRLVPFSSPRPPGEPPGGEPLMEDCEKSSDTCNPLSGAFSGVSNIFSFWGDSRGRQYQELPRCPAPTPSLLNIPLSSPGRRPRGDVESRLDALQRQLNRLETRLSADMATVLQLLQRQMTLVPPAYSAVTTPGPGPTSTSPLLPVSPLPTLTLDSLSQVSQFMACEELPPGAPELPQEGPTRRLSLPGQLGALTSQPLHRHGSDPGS
# Cytochrome P450 3A4, sequence (P08684 whole entry): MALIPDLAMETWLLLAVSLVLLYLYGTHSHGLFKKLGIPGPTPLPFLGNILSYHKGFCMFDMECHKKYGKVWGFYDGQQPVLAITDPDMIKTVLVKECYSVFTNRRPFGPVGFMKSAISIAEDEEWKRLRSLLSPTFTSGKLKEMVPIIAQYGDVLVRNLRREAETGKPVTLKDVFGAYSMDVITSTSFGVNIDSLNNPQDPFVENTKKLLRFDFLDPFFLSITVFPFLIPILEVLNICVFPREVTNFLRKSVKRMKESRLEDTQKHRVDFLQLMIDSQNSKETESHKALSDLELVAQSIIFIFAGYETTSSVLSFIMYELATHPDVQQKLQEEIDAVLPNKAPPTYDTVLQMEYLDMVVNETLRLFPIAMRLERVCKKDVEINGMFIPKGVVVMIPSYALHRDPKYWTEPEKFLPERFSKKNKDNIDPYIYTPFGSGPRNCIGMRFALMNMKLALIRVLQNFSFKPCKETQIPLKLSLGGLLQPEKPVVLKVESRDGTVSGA
# Cytochrome P450 2D6, sequence (P10635 whole entry): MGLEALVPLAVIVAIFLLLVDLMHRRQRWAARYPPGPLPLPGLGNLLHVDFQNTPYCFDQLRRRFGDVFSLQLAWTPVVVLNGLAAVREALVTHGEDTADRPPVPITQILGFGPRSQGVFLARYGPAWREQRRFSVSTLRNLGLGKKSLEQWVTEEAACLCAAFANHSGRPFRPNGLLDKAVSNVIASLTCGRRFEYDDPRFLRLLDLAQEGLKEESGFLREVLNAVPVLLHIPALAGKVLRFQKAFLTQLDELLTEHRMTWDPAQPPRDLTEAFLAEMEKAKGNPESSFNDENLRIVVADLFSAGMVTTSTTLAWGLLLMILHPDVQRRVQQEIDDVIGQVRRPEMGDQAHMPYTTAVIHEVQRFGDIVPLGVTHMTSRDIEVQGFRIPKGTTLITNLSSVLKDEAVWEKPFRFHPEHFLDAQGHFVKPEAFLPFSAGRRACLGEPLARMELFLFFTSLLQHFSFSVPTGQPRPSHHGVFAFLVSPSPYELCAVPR
# Cytochrome P450 2C19, sequence (P33261 whole entry): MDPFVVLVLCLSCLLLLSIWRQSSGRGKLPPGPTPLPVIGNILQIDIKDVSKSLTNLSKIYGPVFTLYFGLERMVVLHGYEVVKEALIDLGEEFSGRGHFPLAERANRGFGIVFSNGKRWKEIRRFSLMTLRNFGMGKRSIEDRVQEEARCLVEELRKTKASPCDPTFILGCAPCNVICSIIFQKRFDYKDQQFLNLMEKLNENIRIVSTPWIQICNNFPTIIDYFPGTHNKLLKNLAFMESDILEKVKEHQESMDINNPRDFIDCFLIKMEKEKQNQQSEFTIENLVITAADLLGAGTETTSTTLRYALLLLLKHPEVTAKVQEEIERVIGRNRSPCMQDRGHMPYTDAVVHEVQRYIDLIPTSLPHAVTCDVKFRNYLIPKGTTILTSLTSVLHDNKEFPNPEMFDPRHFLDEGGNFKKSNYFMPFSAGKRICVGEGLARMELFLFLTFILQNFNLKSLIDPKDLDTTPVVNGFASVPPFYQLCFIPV
# Cytochrome P450 2C9, sequence (P11712 whole entry): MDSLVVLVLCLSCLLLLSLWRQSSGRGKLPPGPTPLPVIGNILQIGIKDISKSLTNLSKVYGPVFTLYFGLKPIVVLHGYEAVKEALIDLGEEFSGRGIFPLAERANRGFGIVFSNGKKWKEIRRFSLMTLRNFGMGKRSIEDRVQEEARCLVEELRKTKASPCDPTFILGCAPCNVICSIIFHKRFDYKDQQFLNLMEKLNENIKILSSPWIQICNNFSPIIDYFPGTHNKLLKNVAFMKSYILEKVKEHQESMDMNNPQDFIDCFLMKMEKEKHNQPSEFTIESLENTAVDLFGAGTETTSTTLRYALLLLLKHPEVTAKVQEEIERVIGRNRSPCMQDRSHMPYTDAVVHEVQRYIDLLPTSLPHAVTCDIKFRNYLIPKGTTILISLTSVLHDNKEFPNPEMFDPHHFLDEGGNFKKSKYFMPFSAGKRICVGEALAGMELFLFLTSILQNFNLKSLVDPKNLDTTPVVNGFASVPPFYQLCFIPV
# Voltage-gated inwardly rectifying potassium channel KCNH2, sequence (Q12809 whole entry): as the sequence (Q12809 whole entry) above
compound,measurement,setting,value
Cc1cc(N2CC[C@H](N3CCC[C@@H]3C)C2)ccc1NC(=O)c1cc(F)ccc1C,Activity,Mus musculus [1],Non-toxic
same,Activity,Mus musculus [2],Non-toxic
same,Activity,Mus musculus [3],Toxic
same,Activity,Mus musculus [4],Toxic
same,Activity,Mus musculus [5],Toxic
same,Activity,Mus musculus [6],Toxic
same,Activity,[7],Non-toxic
same,Activity,Salmonella typhimurium,Non-toxic
same,IC50,[8],1.1 µM
same,inhibition at 10 µM,hERG (KCNH2) [9],84.3%
same,inhibition at 1 µM,hERG (KCNH2) [10],43.4%
same,IC50,Cytochrome P450 3A4,> 30 µM
same,IC50,Cytochrome P450 2C19,> 30 µM
same,IC50,Cytochrome P450 2D6,> 30 µM
same,IC50,Cytochrome P450 2C9,> 30 µM
same,IC50,Cytochrome P450 2B6,> 30 µM
same,IC50,Cytochrome P450 1A2,> 30 µM
same,Kp,[11],4.6
same,Kp,[12],4.7
same,Vd,[13],5.2 L/kg
same,clearance,[14],60 mL/min/kg
same,half-life,[15],3.5 h
same,half-life,[16],3.6 h
